High-throughput results (PubChem)
An excerpt weighted towards active compounds, which were near 3.4% of everything screened.
Efa HMGR inh: E. faecalis class II HMG-CoA reductase inhibition. 190,000 tested, 0.41% active. purified E. faecalis HMGR, NADPH absorbance 340 nm kinetic. AID 1066. inhibition, % at 10 µM;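 active = inhibition above a set limit, the median over all tested compounds plus 3 SD, cut at about 9.5% in these data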;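 also: enzyme runs in reverse so mevalonate oxidation gives rising NADPH absorbance; 0% = complete reaction with DMSO and 100% = background rate lacking mevalonate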
Runt-CBFb FRET: Runt domain-CBFb interaction inhibition | Q01196+Q13951 | Cerulean-Runt/Venus-CBFb FRET ratio 530/480, 1 h | inhibition, % at 20 µM | 220,000 tested, 0.46% active | AID 1496;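 active = inhibition over about 50% at 20 µM in the single-dose screen, limit read from the data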;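 also: 0% = DMSO wells and 100% = excess unlabeled CBFb competitor control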
Target sequence (Q01196 whole entry, looked up, the tested form may be a part): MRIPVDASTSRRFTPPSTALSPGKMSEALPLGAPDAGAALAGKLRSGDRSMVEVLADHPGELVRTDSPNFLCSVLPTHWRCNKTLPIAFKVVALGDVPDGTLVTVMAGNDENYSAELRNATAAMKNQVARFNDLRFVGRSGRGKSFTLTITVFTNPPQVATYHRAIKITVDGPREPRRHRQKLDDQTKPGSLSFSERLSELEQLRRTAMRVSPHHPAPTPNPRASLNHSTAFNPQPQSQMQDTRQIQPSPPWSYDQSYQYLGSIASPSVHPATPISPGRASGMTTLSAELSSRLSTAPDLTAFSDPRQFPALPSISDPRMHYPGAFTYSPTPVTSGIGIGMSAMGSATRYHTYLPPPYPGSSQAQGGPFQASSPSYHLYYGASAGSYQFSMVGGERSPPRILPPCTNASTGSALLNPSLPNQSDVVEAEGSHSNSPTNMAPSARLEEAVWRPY
Target sequence (Q13951 whole entry, looked up, the tested form may be a part): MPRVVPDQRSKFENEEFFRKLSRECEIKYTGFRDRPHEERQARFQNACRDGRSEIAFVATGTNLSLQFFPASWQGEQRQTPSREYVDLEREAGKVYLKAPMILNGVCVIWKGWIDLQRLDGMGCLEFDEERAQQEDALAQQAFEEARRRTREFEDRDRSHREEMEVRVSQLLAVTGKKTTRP
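System: Cerulean-labeled Runt domain protein | Quantity: 100 nM of each labeled protein | Schedule: 1 h compound exposure, room temperature | Detection: Fluorescence energy transfer, 422 nm excitation, 530/480 nm emission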
RanGTP-Impb inh: inhibitors of RanGTP-importin-beta interaction, primary screen, biochemical, FRET, CFP-Ran, YFP-importin-beta, homogeneous. cell-free CFP-Ran/YFP-importin-beta FRET ratio. inhibition, % (test concentration not listed). 300,000 tested, 1.1% active. AID 2216;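 active = more than half of the replicate wells show a fall in the fluorescence ratio signal beyond about 16%, limit read from the data, passing the limit was not always enough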;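 also: 0% = DMSO wells and 100% = Ran loaded with GDP instead of GTP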
Runt-SMMHC FRET: Runt domain-CBFb-SMMHC interaction inhibition; Cerulean-Runt/Venus-CBFb-SMMHC FRET ratio 530/480, 1 h; 220,000 tested, 0.74% active; inhibition, % at 20 µM;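 active = mean inhibition across duplicate retests at 20 µM reaching about 50%, limit read from the data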;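 also: 0% = DMSO wells and 100% = wells with excess untagged CBFb-SMMHC; inhibitors lower the FRET ratio by blocking Runt binding to CBFb-SMMHC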
Wee1 degr inh: human Wee1 degradation inhibition, primary screen; reporter increase, % at 5 µM; 220,000 tested, 1.2% active; P30291; AID 1321; HeLa Luc-Wee1K328M stability, luciferase luminescence; 100% = proteasome inhibitor MG132 effect;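 active = activation above the mean of all tested compounds plus 3 SD, set per screening run, cut at about 8.8% in these data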;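 also: cells exposed to compound for 20 h before luminescence read; 0% = DMSO alone and 100% = MG132 at 30 µM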
PHOSPHO1 inh: PHOSPHO1 (human) inhibition. Q8TCT1. recombinant PHOSPHO1, absorbance phosphatase assay. inhibition, % at 13.3 µM. 290,000 tested, 1.1% active; in the data active = inhibition above about 60%
Numbers without * were called inactive; ? = inconclusive; · = no result shown.

SMILES	Efa HMGR inh	Runt-CBFb FRET	RanGTP-Impb inh	Runt-SMMHC FRET	Wee1 degr inh	PHOSPHO1 inh
CCCCc1nc(SCC(=O)Nc2cccc(Cl)c2)n[nH]1	·	·	?	·	·	-48
CN(C)c1ccc2c(c1)OC(N)=C(C#N)C2c1cccc(F)c1 (stereo unspecified)	-1	-51	-124	-47	1	-41
CC(C)(C)c1ccc(-c2nnc(SCC(=O)O)n2N)cc1	-4	-2	2	4	-2	75*
O=c1nc(/C=C/c2ccc(-c3ccc(F)cc3)o2)cc(C(F)(F)F)[nH]1	1	106*	-76	81*	-4	1
CC(C)(CNC(=O)c1cc2ccccc2o1)N1CCOCC1	-5	-3	8	-1	0	68*
COC(=O)c1ccc(NC(=O)CSCc2ccccc2)cc1	5	2	?	2	1	5
Cc1ccc(Nc2nc(-c3sc(C)nc3C)cs2)cc1	·	·	5	·	·	-17
NC(N)=Nc1nc(-c2ccccc2)c2ccccc2n1	2	1	26*	5	1	-13
CC(C)(C)Cc1nnc(NS(=O)(=O)c2ccc(F)cc2)s1	-10	-1	2	3	3	78*
CC(=O)c1ccc(-c2ccc(C(=O)NC3CC(C)(C)NC(C)(C)C3)o2)cc1	·	·	3	·	·	·
c1ccc(-c2cnnc3ccccc23)cc1	·	·	2	·	·	·
COc1ccc2[nH]c3c(N4CCc5ccccc5C4)ncnc3c2c1	·	-1	2	-5	9.7*	13
CN(C)c1ccc(Nc2nc(-c3cccnc3)cs2)cc1	0	7	0	0	4	81*
CC1=CC2=NC(=O)/C(=C\c3cn(C)c4ccccc34)C(=N)N2O1	-3	3	50*	87*	4	-19
CCN(CC)S(=O)(=O)c1ccc(N2CCOCC2)c(NC(=O)c2cc(-c3ccccn3)nc3ccccc23)c1	12*	-4	2	-4	-1	32
CN(C)C(=O)c1cnc(-c2ccccc2)nc1-c1ccccc1	·	·	8	·	·	·
CCOC(=O)C1CCCN(C(=O)c2ccc(-c3ccc([N+](=O)[O-])cc3)o2)C1 (stereo unspecified)	·	·	-1	·	·	·
Clc1ccc(OCc2cn3ccccc3n2)c2ncccc12	-5	2	-1	-2	9.9*	16
CC(C)(C)c1ccc(C(=O)CCCSC2=C(C#N)C(c3ccco3)C3=C(CCCC3=O)N2)cc1 (stereo unspecified)	-1	-1	·	-1	2	71*
Cc1ccc(NC(=O)c2sc3nc(CCl)[nH]c(=O)c3c2C)c(C)c1	-1	-6	·	0	16*	37
COc1ccc(Nc2cc(C(=O)NCc3ccco3)c3ccccc3n2)cc1	-5	9	6	19	11*	-8
C(=C\c1ccccc1)/CSc1nnc(-c2ccncc2)n1Cc1ccco1	-3	31	2	15	0	64*
CCN(CC)c1ccc(/C=N/NC(=O)Cc2cccs2)c(O)c1	-1	0	-1	12	2	-9
COCC(=O)N1CCC(Oc2ccc(C(=O)N3CCCCC3COC)cc2)CC1 (stereo unspecified)	·	·	0	·	·	17
O=C(Nc1ccc(N2CCOCC2)cc1N1CCOCC1)c1ccc([N+](=O)[O-])cc1	1	-1	1	-3	0	7
SMILES	Efa HMGR inh	Runt-CBFb FRET	RanGTP-Impb inh	Runt-SMMHC FRET	Wee1 degr inh	PHOSPHO1 inh
COc1ccccc1-c1cc(C(=O)N/N=C/c2cccs2)c2ccccc2n1	1	0	-2	0	10*	-18
Cc1ccc(/C=N/n2c(-c3ccncc3)n[nH]c2=S)cc1	3	24	-4	22	2	91*
N#CC(c1nc2ccccc2nc1N1CCCC1)S(=O)(=O)c1cccs1 (stereo unspecified)	-5	5	0	4	-1	19
CCCc1nc(SCC(=O)O)c2sc(=S)n(-c3ccccc3)c2n1	·	·	0	·	·	32
CC1CCC(NS(=O)(=O)c2ccc(N3CCCC3=O)cc2)CC1 (stereo unspecified)	·	·	3	·	·	18
CC(/C=C/c1ccccc1)=N\NC(=O)CCc1ccccc1	0	-1	2	1	-1	53
COC(=O)c1ccc(NC(=O)CNC(=O)C2CCCCC2)cc1	-5	1	2	0	-2	0
CC(=O)Nc1ccc(OCCC[n+]2ccccc2)cc1	4	-1	17*	-2	-3	60*
N#Cc1c(N)n(-c2cccc(C(=O)O)c2)c2nc3ccccc3nc12	·	99*	?	82*	3	-1
CC(C)c1nc2c(c(=O)c3ccccc3n2C)c(=O)n1CCc1ccccc1	·	-2	8	0	10*	15
CC1(C)Cc2c(C#N)c(NCCN3CCOCC3)nc(-c3ccco3)c2CO1	-6	0	1	-3	3	29
CC(=O)Oc1ccc2c(=O)c(-c3nc4ccccc4s3)coc2c1	-3	4	-1	-1	9.1*	16
Cn1c(/C=C(\C#N)C(N)=S)ccc1-c1ccc(Br)cc1	-13	89*	·	92*	7	27
COCCNc1c2c(c(C#N)c3nc4ccccc4n13)CCCC2	-1	36	21*	75*	6	-23
COc1ccccc1C1C2=C(CCCC2=O)N(CC(=O)O)C2=C1C(=O)CCC2	·	·	118*	·	·	34
CCOC(=O)N1CC=C2C(C#N)=C(N)C(C#N)(C#N)[C@H](c3ccc(OCC)c(OCC)c3)[C@H]2C1	-3	1	1	6	-2	-23
COc1ccc(CCNC(=O)c2cc(COc3c(C)cccc3C)on2)c(OC)c1	·	·	-1	·	·	19
O=C(c1ccco1)N1CCN(C(=S)NC2CC3CCC2C3)CC1 (stereo unspecified)	0	3	-3	4	-2	24
CCNC(=O)CC1C(=O)N(c2ccc(C)cc2)C(=O)N1CCOC (stereo unspecified)	·	·	-5	·	·	39
Cc1nc2sc(C(c3ccco3)N3CCN(c4ccc(F)cc4)CC3)c(O)n2n1 (stereo unspecified)	-1	2	2	-6	-1	-112
CCOC(=O)c1ccccc1N/C=C1\CCCC1=O	0	-2	-3	-3	-1	94*
Cc1cc(C)cc(NC(=O)CSCc2cc(=O)n3ccsc3n2)c1	·	·	-1	·	·	12
CCCCCCOC(=O)C(C#N)c1nc2ccccc2nc1N1CCN(C)CC1 (stereo unspecified)	-5	8	23*	21	-2	16
